These results are taken from ChEMBL document CHEMBL3792346, “Thiazolino 2-Pyridone Amide Inhibitors of Chlamydia trachomatis Infectivity” (J Med Chem, 2016).

The test system of data set [1] is Chlamydia trachomatis. The data set is described as follows: Antimicrobial activity against Chlamydia trachomatis serovar LGV-L2 infected in human HeLa cells assessed as concentration require to reduce relative inclusion forming units by 95% after 48 hrs. Format: functional. An outline of the steps: (§1)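 HeLa cells infected with LGV-L2 at MOI 0.1-0.5; compounds added at 1 hpi, tested at 2.5 µM then 5 or 10 µM or 1, 0.5, 0.25, 0.1 µM; after ~48 h, osmotic lysis, SPG restored, 10-fold dilutions reinfect fresh HeLa; IFUs counted by automated imaging versus DMSO; Reinfect95 = lowest concentration consistently giving 95% IFU reduction; ≥2 experiments in triplicate.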

A short description of data set [2]: Cytotoxicity against human HeLa cells assessed as cell viability at 10 uM after 48 hrs by resazurin assay relative to control. The data set is classed as cell-based. The note with it: read-out: Activity. An outline of the steps:
(§2)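 Uninfected HeLa seeded in RPMI, next day switched to colorless DMEM with 10% FBS, 2 mM glutamine; compounds added in triplicate, 48 h at 37 °C; resazurin added, 3 h at 37 °C dark; fluorescence ex 535/em 595 nm; cell-free wells with compound check direct resazurin reduction; mean of three experiments in triplicate, SD over nine replicates.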

For data set [3], the system named is Chlamydia trachomatis. The data set can be described thus: Antimicrobial activity against Chlamydia trachomatis serovar LGV-L2 infected in human HeLa cells assessed as decrease in relative inclusion forming units measured 44 to 48 hrs post infection by DAPI staining-based assay. Format: functional, organism-based. An outline of the steps: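 HeLa229 cells infected with serovar LGV-L2 at MOI 0.3; compounds in DMSO added at 1 hpi as 8-step halving dilutions from 2 to 0.0156 µM; after 44-48 h, osmotic lysis with cold water, SPG restored, lysate 10-fold serially diluted onto fresh HeLa; after 44-48 h, methanol-fixed, anti-Chlamydia/FITC stained, IFUs counted by automated scanner relative to DMSO; EC50 by nonlinear regression, ≥3 independent experiments.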

Data set [4] has as its system Chlamydia trachomatis. The data set is described as follows: Antimicrobial activity against Chlamydia trachomatis serovar D infected in human HeLa cells assessed as decrease in relative inclusion forming units measured 44 to 48 hrs post infection by DAPI staining-based assay. Format: functional, organism-based.
Data set [5] can be described thus: Cytotoxicity against human HeLa cells assessed as cell viability at 25 uM after 48 hrs by resazurin assay relative to control. Format: cell-based. The note with it: read-out: Activity. An outline of the steps: as §2
Data set [6] concerns Chlamydia trachomatis. The data set is described as follows: Drug uptake in Chlamydia trachomatis serovar LGV-L2 inclusion infected in human HeLa cells at 1 uM after 48 hrs by laser confocal microscopy. The data set is classed as ADME, organism-based. In outline:
(§3)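 HeLa on coverslips infected with LGV-L2 at MOI 0.5 in HBSS; after 60 min, fresh medium with fluorescent compound or BODIPY control (1 µM) added, left to 48 hpi; PBS-washed, 4% paraformaldehyde fixed, Triton-permeabilized, BSA-blocked, anti-MOMP/rhodamine stained; confocal imaging, 60× oil, Z-stack projections; ≥2 independent experiments.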

Data set [7] deals with Chlamydia trachomatis. The data set can be described thus: Drug uptake in Chlamydia trachomatis serovar LGV-L2 inclusion infected in human HeLa cells at 1 uM coadministered with 8-Cyclopropyl-7-(naphthalen 1-ylmethyl)-5-oxo-N-(3-methylphenyl)-2,3-dihydro-5H-[1,3]thiazolo[3,2-a]pyridine-3-carboxamide after 48 hrs by laser confocal microscopy. Format: ADME, organism-based. In outline: (§4)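 Infected HeLa (LGV-L2, MOI 0.5) given 1 µM fluorescent analogue alone or with equimolar competitor, added together directly after infection and kept to end; fixed, anti-MOMP stained, confocal imaged with identical settings; fluorescence per inclusion divided by inclusion area in >40 inclusions; two-tailed t-test; ≥2 independent experiments.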

Data set [8] concerns Chlamydia trachomatis. The data set can be described thus: Antimicrobial activity against Chlamydia trachomatis serovar LGV-L2 infected in human HeLa cells at 2.5 uM after 48 hrs. Format: functional. In outline: as §1
Data set [9] relates to Chlamydia trachomatis. The data set is described as follows: Drug uptake in Chlamydia trachomatis serovar LGV-L2 inclusion infected in human HeLa cells at 1 uM coadministered with 6-Amino-8-cyclopropyl-7-(naphthalen-1-ylmethyl)-5-oxo-N-phenyl-2,3-dihydro-5H-[1,3]thiazolo[3,2-a]pyridine 3-carboxamide after 48 hrs by laser confocal microscopy. Format: ADME, organism-based. In outline: as §4

The nature of data set [10]: 1-octanol-potassium phosphate buffer partition co-efficient, log P of the compound incubated overnight by shake-flask method. Format: physicochemical. An outline of the steps:
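Miniaturized shake-flask: 1-octanol pre-saturated with 0.1 M potassium phosphate pH 7.4 and buffer pre-saturated with octanol mixed 1:3 and 1:6; compound added from 10 mM DMSO stock; rotated overnight at rt, centrifuged 3500 rpm 30 min; each phase diluted in 60% acetonitrile with warfarin internal standard, quantified by UHPLC-MS/MS against 1-1000 nM external curve; ketoconazole control.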

The test system of data set [11] is Chlamydia trachomatis. The data set is described as follows: Antimicrobial activity against Chlamydia trachomatis serovar LGV-L2 infected in human HeLa cells at 10 uM measured 44 hrs post infection relative to control. Format: functional.
Data set [12] relates to Chlamydia trachomatis. The data set is described as follows: Antimicrobial activity against Chlamydia trachomatis serovar LGV-L2 infected in human HeLa cells measured 44 to 48 hrs post infection by DAPI staining-based assay. Format: functional, organism-based.
Data set [13] concerns Chlamydia trachomatis. The data set is described as follows: Antimicrobial activity against Chlamydia trachomatis serovar D infected in human HeLa cells at 10 uM measured 44 hrs post infection relative to control. The data set is classed as functional.
Data set [14] concerns Chlamydia trachomatis. The data set can be described thus: Antimicrobial activity against Chlamydia trachomatis serovar A infected in human HeLa cells at 10 uM measured 44 hrs post infection relative to control. The data set is classed as functional.
In a further data set the test system is Escherichia coli. The data set is described as follows: Effect on growth of Escherichia coli MW100 at 50 uM incubated for 8 hrs measured every hour during incubation. The data set is classed as organism-based. Particulars: in vivo; call rule not given here. An outline of the steps:
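E. coli MW100 overnight LB cultures at 37 °C diluted to OD600 0.05 in LB with DMSO or 50 µM compound; grown 8 h with OD600 read hourly and visual inspection; triplicate.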

Data set [15] can be described thus: Effect on growth of Lactobacillus crispatus CCUG 27076A at 50 uM after 48 hrs. In outline:
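L. crispatus CCUG 27076A in MRS broth at 37 °C, 5% CO2; overnight culture diluted 1:20 and grown 48 h with 50 µM compound or 1% DMSO.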

Another data set concerns Candida albicans. The data set is described as follows: Effect on growth of Candida albicans SC314 at 50 uM measured every 2 hrs by microscopy. The data set is classed as organism-based. The note with it: in vivo. In outline:
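C. albicans SC314 grown overnight at 30 °C, diluted to OD600 0.05, grown to OD600 0.2, then compound added at 10 and 50 µM and grown to saturation; sampled every 2 h for microscopic yeast:hyphal ratio.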

Data set [16] in a line: 1-octanol-potassium phosphate buffer distribution co-efficient, log D of the compound incubated overnight at pH 7.4 by shake-flask method.
Data set [17] in a line: Dissociation constant, pKa of the compound by UV-visible spectrophotometry. The data set is classed as physicochemical. An outline of the steps: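 Spectrophotometric titration: 2–5 µL of 10 mM DMSO stock in phosphate buffer with 20-50% (wt/wt) methanol cosolvent and ISA water; titrated pH 2-12 high to low under argon at 25 ± 1 °C, UV–vis spectra by D-PAS; electrode blank-calibrated pH 1.8-12.0 each run; precipitation monitored at 500 nm.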

Another data set concerns HeLa. The data set can be described thus: Drug uptake in human HeLa cells infected with Chlamydia trachomatis serovar LGV-L2 at 1 uM after 48 hrs by laser confocal microscopy. Format: ADME, cell-based. An outline of the steps: as §3

In the case of `Cc1ccc(NC(=O)C2CSc3c(C4CC4)c(Cc4cccc(C)c4C)c(N)c(=O)n32)cc1` (stereo not given), the Activity in the data set with Chlamydia trachomatis [1] is 1 µM. The viability at 48 h, 10 µM in data set [2] was determined as 101%. In addition, the EC50 in the data set with Chlamydia trachomatis [3] stood at 281 nM; in the data set on Chlamydia trachomatis [4] it was 274 nM. Further, the viability at 48 h, 25 µM in data set [5] stood at 102%.
In the case of `CC1=CC(C)=[N+]2C1=C(CCc1cc(=O)n3c(c1C1CC1)SCC3C(=O)Nc1cccc(C)c1)c1c(C)cc(C)n1[B-]2(F)F` (stereo not given), the Drug uptake result in the data set with Chlamydia trachomatis [6] is “Active”; with Chlamydia trachomatis [7], “Not Active”; in the data set with Chlamydia trachomatis [9], “Not Active”. The same molecule had an Activity with Chlamydia trachomatis [8] of more than 95%.
On to `O=C(Nc1ccccc1)c1csc2c(C3CC3)c(Cc3cccc4ccccc34)cc(=O)n12`, for which the Activity in the data set on Chlamydia trachomatis [1] was determined as 2.5 µM. In [2], the viability at 48 h, 10 µM came to 87%. Further, the EC50 with Chlamydia trachomatis [3] turned out to be 254 nM; with Chlamydia trachomatis [12] it was 1250 nM. Further, the viability at 48 h, 25 µM in data set [5] was 73%. The logP in data set [10] amounted to 5. Further, the “fold change (FC)” value in the data set with Chlamydia trachomatis [11], in the data set with Chlamydia trachomatis [13] and in the data set on Chlamydia trachomatis [14] was “>=10000” in each case.
For `Nc1c(Cc2cccc3ccccc23)c(C2CC2)c2n(c1=O)C(C(=O)Nc1ccccc1)CS2` (stereo not given), the Activity in the data set with Chlamydia trachomatis [1] was 0.25 µM; in the data set on Escherichia coli it was “Non-toxic”; in data set [15], “Non-toxic”; with Candida albicans, “Non-toxic”. The viability at 48 h, 10 µM in data set [2] worked out at 101%. For the same molecule, the 50% effective concentration (EC50) with Chlamydia trachomatis [3] was determined as 59 nM; in the data set on Chlamydia trachomatis [4] it was 58 nM. Moreover, the viability at 48 h, 25 µM in data set [5] was found to be 98%. Besides, in data set [16], the logD is 4.3. The pKa in [17] stood at 2.4.
In the case of `CC1=CC(C)=[N+]2C1=C(C)c1c(C)cc(C)n1[B-]2(F)F`, the Drug uptake result with Chlamydia trachomatis [6] and in the data set on HeLa was “Not Active” each time.
